The nature of data set [1]: Antiproliferative activity against human LNCaP-AR cells assessed as reduction in cell viability incubated for 6 days by CCK8 assay. In kind it is functional, cell-based. Conditions: 144 h. In a few lines: (§1)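 Cells seeded (2×10^4 per well for VCaP, 1–3×10^3 for the others) and compound added after 24 h as a 9-point, 3-fold serial dilution. Exposure 6 days, then CCK-8 for 1–4 h and absorbance at 450 nm. IC50 from curve fit, mean of at least two independent experiments run in duplicate.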
In general terms: Tetrazolium assays rely on reduction of a dye to a coloured formazan, in cell work by metabolically active cells.

Another data set deals with CWR22R. As to the kind of experiment: Antiproliferative activity against human 22Rv1 cells assessed as reduction in cell viability incubated for 6 days by CCK8 assay. Format: functional, cell-based. Conditions: 22Rv1, 144 h. In a few lines:
as §1

The target of data set [2] is T1, Androgen receptor (Homo sapiens) (UniProt P10275).
T1 sequence (whole entry): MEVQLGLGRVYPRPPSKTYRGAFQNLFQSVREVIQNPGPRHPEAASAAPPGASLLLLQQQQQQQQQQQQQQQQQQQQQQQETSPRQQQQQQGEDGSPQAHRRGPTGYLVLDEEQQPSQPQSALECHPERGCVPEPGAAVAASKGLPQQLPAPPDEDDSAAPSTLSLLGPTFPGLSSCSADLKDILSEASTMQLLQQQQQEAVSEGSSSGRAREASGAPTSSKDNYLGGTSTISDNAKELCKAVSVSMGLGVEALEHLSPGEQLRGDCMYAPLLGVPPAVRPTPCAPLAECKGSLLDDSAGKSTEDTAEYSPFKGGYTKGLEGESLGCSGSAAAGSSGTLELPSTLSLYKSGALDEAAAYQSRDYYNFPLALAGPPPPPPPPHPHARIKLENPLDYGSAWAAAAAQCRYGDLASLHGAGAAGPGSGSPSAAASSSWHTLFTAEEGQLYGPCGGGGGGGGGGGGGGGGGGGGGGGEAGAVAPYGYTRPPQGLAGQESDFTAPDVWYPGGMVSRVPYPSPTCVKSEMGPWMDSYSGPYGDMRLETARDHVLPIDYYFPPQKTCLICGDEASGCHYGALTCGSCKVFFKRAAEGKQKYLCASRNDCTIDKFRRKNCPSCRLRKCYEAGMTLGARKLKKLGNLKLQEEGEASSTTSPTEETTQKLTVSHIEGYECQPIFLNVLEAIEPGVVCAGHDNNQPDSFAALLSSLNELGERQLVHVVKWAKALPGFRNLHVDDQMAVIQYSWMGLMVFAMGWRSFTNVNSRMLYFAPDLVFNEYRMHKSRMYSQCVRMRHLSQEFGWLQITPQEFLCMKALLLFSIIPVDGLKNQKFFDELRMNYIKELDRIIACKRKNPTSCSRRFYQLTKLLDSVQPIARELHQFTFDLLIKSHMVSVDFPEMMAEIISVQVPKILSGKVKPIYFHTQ
As to the kind of experiment: Antagonist activity at androgen receptor in human VCaP cells assessed as inhibition of R1881-induced FKBP5 mRNA expression at 5 uM after 24 hrs by qRT-PCR analysis. In kind it is cell-based. The method, boiled down:
(§2)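 VCaP cells kept 48 h in DMEM with 5% charcoal-stripped FBS, then treated 24 h with compound plus 0.2 nM R1881. RNA extracted with TRIzol, reverse-transcribed, and PSA or FKBP5 mRNA quantified by qRT-PCR normalized to GAPDH. Expressed relative to DMSO-treated samples; mean ± SD, n = 3, two-tailed t-test.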
(Real-time PCR tracks product formation cycle by cycle.)

A further data set concerns PC-3. As to the kind of experiment: Antiproliferative activity against human PC3 cells assessed as reduction in cell viability incubated for 6 days by CCK8 assay. In kind it is functional, cell-based. The conditions noted are these: PC-3, 144 h. The method, boiled down: as §1
Data set [3] relates to VCaP. Briefly: Antiproliferative activity against human VCaP cells assessed as reduction in cell viability incubated for 6 days by CCK8 assay. In kind it is functional, cell-based. The conditions noted are these: 144 h. In a few lines:
as §1

The target in data set [4] is T1, Androgen receptor (Homo sapiens). Briefly: Antagonist activity at androgen receptor in human VCaP cells assessed as inhibition of R1881-induced PSA mRNA expression at 5 uM after 24 hrs by qRT-PCR analysis. Format: cell-based. In a few lines:
as §2

Another data set deals with L02. Briefly: Antiproliferative activity against human L02 cells assessed as reduction in cell viability incubated for 6 days by CCK8 assay. In kind it is cell-based. The conditions noted are these: L02, 144 h. In a few lines: as §1
The target in data set [5] is T2, Steroid 17-alpha-hydroxylase/17,20 lyase (Homo sapiens, UniProt P05093).
T2 sequence (P05093 whole entry): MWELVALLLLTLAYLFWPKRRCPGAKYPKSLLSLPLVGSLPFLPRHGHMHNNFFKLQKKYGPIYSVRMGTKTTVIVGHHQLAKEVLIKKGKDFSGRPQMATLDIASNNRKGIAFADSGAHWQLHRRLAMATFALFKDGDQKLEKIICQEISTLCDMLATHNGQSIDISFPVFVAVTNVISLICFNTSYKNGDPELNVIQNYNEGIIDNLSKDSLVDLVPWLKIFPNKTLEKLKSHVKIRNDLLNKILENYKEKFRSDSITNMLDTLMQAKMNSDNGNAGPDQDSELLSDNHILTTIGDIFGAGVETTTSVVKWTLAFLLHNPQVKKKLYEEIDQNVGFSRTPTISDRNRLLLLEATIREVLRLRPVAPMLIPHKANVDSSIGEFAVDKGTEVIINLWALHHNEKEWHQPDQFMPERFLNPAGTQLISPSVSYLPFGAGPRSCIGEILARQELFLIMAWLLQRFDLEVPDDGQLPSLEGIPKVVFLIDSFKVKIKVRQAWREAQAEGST
Briefly: Inhibition of C-myc/DDK tagged human CYP17A1 expressed in HEK293T cells assessed as reduction in formation of 17-OHP at 10 uM incubated for 30 mins by LC-MS/MS analysis. The conditions noted are these: 0.5 h. In kind it is cell-based. The method, boiled down: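 CYP17A1 activity measured as 17α-hydroxyprogesterone formation in 50 mM Tris pH 7.4, 5 mM MgCl2. Incubation 30 min at 37 °C, quenched with 20% trichloroacetic acid; product quantified by LC-MS/MS. Mean ± SD, n = 2.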

Data set [6] can be described thus: Toxicity in BALB/c nude mouse xenografted with human VCaP cells assessed as weight loss at 30 mg/kg, po qd administered for 40 days relative to control. In kind it is organism-based. The conditions noted are these: in vivo, 960 h.
Data set [7] relates to VCaP. As to the kind of experiment: Antitumor activity against human VCaP cells xenografted in BALB/c nude mouse assessed as inhibition of tumor growth at 30 mg/kg, po qd administered for 40 days relative to control. In kind it is functional. In a few lines:
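Male BALB/c nude mice, 5 weeks old, s.c. 1 × 10^7 VCaP cells in DMEM/Matrigel (1:1). Castrated under Nembutal at 150–200 mm3 and randomized (n = 8–10). Once tumors regrew to 200–350 mm3, oral 30 mg/kg qd for 40 days. TGI = [1 − (T − T0)/(C − C0)] × 100 from mean tumor volumes on first and last treatment days.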
In general terms: In xenograft studies the graft and the host belong to different species.

The IC50 is the concentration needed to halve the response being measured. The term inhibition denotes the change of the read-out against control, counted positive when it falls. By TGI is commonly meant how far tumour growth fell short of that in controls.

Active and inactive are the calls of the source. The calls are words filed in the database; no cut-off is given here. Some results are limits rather than exact numbers.

As to `CCN(c1ccc(C#N)c(Cl)c1)c1cc(-c2cncnc2)ccc1C`, the 50% inhibitory concentration (IC50) was 0.4 µM in [1], more than 30 µM in the data set on CWR22R, more than 30 µM in the data set on PC-3 and 3.92 µM in the data set with VCaP [3]. In addition, the inhibition result in data set [2] and in [4] was “Active” each time.
Consider `CCN(c1ccc(C#N)c(Cl)c1)c1cc(-c2cccnc2)ccc1C`, for which the IC50 was determined as 0.33 µM in [1]; 2 µM in the data set with CWR22R; 11 µM in the data set on PC-3; 1.27 µM with VCaP [3]; 12.7 µM with L02. Moreover, the inhibition entry in data set [2] and in data set [4] was “Active” throughout.
Regarding `C[C@]12CC[C@H](O)CC1=CC[C@@H]1[C@@H]2CC[C@]2(C)C(n3cnc4ccccc43)=CC[C@@H]12` [GALETERONE], the inhibition at 10 µM in [5] was 50%.
Take `CNC(=O)c1ccc(N2C(=S)N(c3ccc(C#N)c(C(F)(F)F)c3)C(=O)C2(C)C)cc1F` [ENZALUTAMIDE]: the IC50 in data set [1] is 0.19 µM; in the data set with CWR22R it was more than 30 µM; in the data set with PC-3 it was more than 30 µM; in the data set with L02, 17.1 µM. In [6], the Activity result was “Non-Toxic”. In addition, in the data set on VCaP [7], the TGI was 43%.
With `CCN(c1ccc(C#N)c(Cl)c1)c1cc(-c2ccnn2C)ccc1C`, the IC50 worked out at 0.17 µM in data set [1]; 4.33 µM in the data set on CWR22R; 7.29 µM in the data set on PC-3; 1.67 µM with VCaP [3]; 6.23 µM in the data set with L02. Also, the inhibition result in data set [2] and in data set [4] was “Active” in each case.
For the molecule `C[C@]12CC[C@H](O)CC1=CC[C@@H]1[C@@H]2CC[C@]2(C)C(c3cccnc3)=CC[C@@H]12` [ABIRATERONE], the inhibition at 10 µM in data set [5] was 100%.
As to `Cc1ccc(-c2c(C)noc2C)cc1Nc1ccncc1`, the IC50 amounted to 3.7 µM in [1] and 1.97 µM with VCaP [3]. In addition, the inhibition result in data set [2] and in data set [4] was “Active” each time.

The values above are taken from ChEMBL document CHEMBL4346686, “Discovery and biological evaluation of novel androgen receptor antagonist for castration-resistant prostate cancer” (Eur J Med Chem, 2019).
